The data set in a line: Toxicity liver stage against HepG2, at 10uM. In kind it is cell-based. The arrangement: test concentration 10 uM, cell line HepG2-A16-CD81EGFP. The following applies: human, HepG2-A16-CD81EGFP cells; read-out: INHIBITION
The essentials:
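Uninfected HepG2-A16-CD81EGFP cells, 3 × 10^3 per well, 1536-well, plated on prespotted compound at 10 μM final, parasite-free screening media added to match infected plates; puromycin 10 μM positive, DMSO 0.5% negative; run in parallel with 48 h PbLuc assay at 37 °C, 5% CO2; viability by CellTiter-Glo luminescence, normalized to controls.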
Regarding `CC1(C)Cc2ccccc2-c2nc(NCCCO)[nH]c(=O)c21`, the cytotoxicity at 10 µM worked out at 3.57%.

As for `COc1cc(OC)cc(C2NC(=O)CN2Cc2ccc(Br)cc2)c1` (stereo unspecified), the cytotoxicity at 10 µM was -6.67%.

For the compound `CN(C)c1nc(N)nc(CN2CCC(c3nc4ccccc4o3)CC2)n1`, the cytotoxicity at 10 µM was -6.9%. Turning to `COc1ccccc1CN1C[C@@H](F)[C@@H](OCc2nc3ccccc3[nH]2)C1`, the cytotoxicity at 10 µM stood at 9.55%. To `COc1cccc(Oc2nc(C)c(C(=O)O)s2)c1OC` belongs 1.96%; to `CSc1ccccc1C(=O)NCCC(O)c1ccco1` (stereo unspecified), -9.95%; to `CCOc1cccc2c1OCC(=O)N(c1ccc(N(C)C)cc1)C2`, 4.28%.

Turning to `CC(=O)Nc1ncc(-c2ccc(C)cc2)[nH]1`, the cytotoxicity at 10 µM is -4.63%. For `CCc1noc(C2CCCCN2C(=O)c2ccc(C)o2)n1` (stereo unspecified), the cytotoxicity at 10 µM is 14%. Consider `COCCNC(=O)c1cc(S(=O)(=O)N2CCCCCC2)cs1`, for which the cytotoxicity at 10 µM is -14.8%. As to `CNc1ccc(CC2CCCN(C(=O)c3cccc(C)n3)C2)nn1` (stereo unspecified), the cytotoxicity at 10 µM is -12.3%.

As for `Cc1ncsc1C(=O)N1CCC(O)(CN2CCc3ccccc3C2)C1` (stereo unspecified), the cytotoxicity at 10 µM is -8.11%. For the compound `CC(=O)N1CCCC1c1cc(N2CCN(CC3CC3)CC2)cc(C)n1` (stereo unspecified), the cytotoxicity at 10 µM is -2.14%. Next, `O=C1NC2(Cc3ccccc31)CN(CC1CCCC1)C2`: 7.58%; `CC(C)CSCCN1CCN(S(C)(=O)=O)CC1`: -3.66%; `CC(C)(C)C(=O)NCC(=O)Nc1cccnc1`: -4.96%. Next, `Cc1[nH]nc2ncc(C(=O)N3CCN(C(C)(C)C)CC3)cc12`: -4.36%; `COc1cccc(C(=O)NS(=O)(=O)c2cc(Cl)sc2Cl)c1OC(F)F`: -0.268%. As to `CC(=O)Nc1ccc(CNCC(O)c2ccc(Cl)cc2)cc1` (stereo unspecified), the cytotoxicity at 10 µM is -8.74%. As for `CCN(CC)S(=O)(=O)c1ccc(CNC(=O)N2CCC(C#N)CC2)cc1`, the cytotoxicity at 10 µM was found to be 20%. As for `Cc1ccc(F)c(S(=O)(=O)NCc2cccc(CS(C)(=O)=O)c2)c1`, the cytotoxicity at 10 µM is -7.61%.

As to `CN1N=C(C(=O)NCCc2ccc(OC3CCCC3)cc2)CCC1=O`, the cytotoxicity at 10 µM is -1.52%. Consider `Cc1cc(CNC(=O)NCCCC(=O)N2CCc3ccccc32)no1`, for which the cytotoxicity at 10 µM stood at 5.02%. Take `OC1(CNCc2ccc(F)c(C(F)(F)F)c2)CCSCC1`: the cytotoxicity at 10 µM was determined as 5.1%. Consider `COc1ncccc1NC(=O)N1CCOCC1C` (stereo unspecified), for which the cytotoxicity at 10 µM was -4.86%. With `Cc1nc(CNC(C)c2ccc(S(=O)(=O)N(C)C)cc2)no1` (stereo unspecified), the cytotoxicity at 10 µM is -4.32%. Next, `O=C(O)c1cc(S(=O)(=O)Nc2cccc3c2OCCO3)ccc1F`: 12.3%.

Turning to `Cc1nc(C(=O)N(CC2CCCO2)c2ccncc2)cs1` (stereo unspecified), the cytotoxicity at 10 µM was -7.3%.

Turning to `COc1cc(CN(C)C(=O)NCc2cccc3c2OCO3)ccc1SC`, the cytotoxicity at 10 µM was -6.08%. `CCOc1ncccc1CNC(=O)N1CCCC1c1cccs1` (stereo unspecified): the cytotoxicity at 10 µM was found to be 4.93%. Take `CC(C)(C)c1noc(CCC(=O)N2CCN(Cc3ccc(Cl)s3)CC2)n1`: the cytotoxicity at 10 µM was 3.36%.

Regarding `Cc1c(C(=O)NCC(C)C)nnn1-c1cccc2c1CCN(CCO)C2`, the cytotoxicity at 10 µM was determined as 8.09%. Next, `O=C(c1cccnc1O)N1CCC(COc2ccccc2)CC1`: 9.53%. With `CSC1(CNc2ncc(Br)cn2)CCOCC1`, the cytotoxicity at 10 µM is -8.93%. Consider `Cc1nc(C2CCCN2Cc2cc(Cl)c3c(c2)OCCO3)no1` (stereo unspecified), for which the cytotoxicity at 10 µM was 7.1%. As for `CC(C)OCc1cccc(NC(=O)N(C)Cc2ncnn2C)c1`, the cytotoxicity at 10 µM was determined as 4%. Turning to `CCCNC(=O)C1CCN(CC2(O)CCC(C)CC2)CC1` (stereo unspecified), the cytotoxicity at 10 µM was found to be 4.55%. Consider `CCN(Cc1noc(C(C)C)n1)Cc1ccc(C#N)cc1F`, for which the cytotoxicity at 10 µM was -2.48%. As for `CS(=O)(=O)Cc1noc(CN2CCN(c3ccccc3Cl)CC2)n1`, the cytotoxicity at 10 µM came out at 5.09%. For `OC1(CNC2CCN(Cc3ccncc3)CC2)CCc2ccccc21` (stereo unspecified), the cytotoxicity at 10 µM was -1.41%. For the compound `c1nc(N2CCCCC2Cn2cncn2)c2ccsc2n1` (stereo unspecified), the cytotoxicity at 10 µM is -2.49%. For the compound `COc1cccc(S(=O)(=O)CCN2CCCN(C(C)=O)CC2)c1`, the cytotoxicity at 10 µM was -10.4%. To `CC1CN(C)c2ccccc2CN1C(=O)c1ccncc1` (stereo unspecified) belongs -23.4%; to `CO[C@H]1CO[C@@]2(CCCN(C(=O)N3CCCC3)C2)C1`, -108%.

Take `O=C(c1cccs1)N1CCC2(CC1)CCN(S(=O)(=O)C1CC1)CC2`: the cytotoxicity at 10 µM is -106%. For the compound `CNCC(=O)Nc1cccc(-c2cnc(NCCS(C)(=O)=O)nc2)c1`, the cytotoxicity at 10 µM was -1.31%. To `CNC(=O)[C@@H]1C[C@@H](N)CN1c1nc(N2CCCC2)nc(C)c1C` belongs -7.82%; to `O=C1CCOCCN1Cc1ccc(Cl)c(Cl)c1`, 3.3%; to `Cc1cc(C)c2nc(C)cc(C(=O)NCc3csc(N(C)C)n3)c2c1`, 13.5%. Take `CCN1CCC(CNS(=O)(=O)N2CCc3ccccc3C2)C1` (stereo unspecified): the cytotoxicity at 10 µM was -15.4%. For the compound `Cc1ccc(-n2ccnc2-c2cn(C3CCNCC3)nn2)c(Cl)c1`, the cytotoxicity at 10 µM was 3.07%. To `CC(C)c1ncc(CN2C[C@@H](CN3CCCC3)[C@@H](CO)C2)cn1` belongs -7.3%; to `COc1ccccc1-n1nc(-c2ccco2)n(CC(=O)NC(C)C)c1=O`, 2.57%. To `O=C(c1cccnc1SC/C=C/c1ccccc1)N1CC[C@H](O)C1` belongs -9.66%; to `O=C(O)c1cc(-n2cc3c(n2)CCC3)cc(S(=O)(=O)N2CCOCC2)c1`, -7.95%. On to `Cc1cccc(N2CCN(CCC(=O)NCc3cnc(C)cn3)CC2)c1`, for which the cytotoxicity at 10 µM is -1.48%.

On to `CC(C)CN1C(=O)CC[C@H]2CN(C(=O)Cn3ccccc3=O)CC[C@H]21`, for which the cytotoxicity at 10 µM was -7.37%. Turning to `CC(O)C(=O)N1CCN(c2ccccc2Cl)C(=O)C1` (stereo unspecified), the cytotoxicity at 10 µM is -1.59%. Regarding `Cc1cnn(C(C)C2CC2)c1NC(=O)c1ccc(Cn2cnnn2)cc1` (stereo unspecified), the cytotoxicity at 10 µM is -2.06%. Next, `Clc1cccnc1N1CCC(C2CCN(Cc3cccnc3)CC2)C1` (stereo unspecified): 2.92%.

Regarding `Cc1nc2c(c(N(C)C)n1)CCN(C(=O)CN1CCC(O)CC1)C2`, the cytotoxicity at 10 µM was found to be 3.6%. As to `Cc1ccc2cc(CN(C)Cc3ccccn3)c(=O)[nH]c2c1`, the cytotoxicity at 10 µM was 3.08%. `CN1CCCC2(CCN(C(=O)Cc3cc4c(cc3Cl)OCCO4)C2)C1=O` (stereo unspecified): the cytotoxicity at 10 µM worked out at 10.1%. As for `O=C(Cn1c(=O)n(Cc2ccco2)c2ncccc21)Nc1ccccn1`, the cytotoxicity at 10 µM was 0.822%. Regarding `Nc1nc2nc(C3CCCN(C(=O)c4cscn4)C3)ccc2s1` (stereo unspecified), the cytotoxicity at 10 µM is -1.44%. In the case of `CC(C)c1nnc2n1CCN(C(=O)c1cc3cc(F)ccc3[nH]1)C2`, the cytotoxicity at 10 µM is 3.98%. Next, `COc1ccc(OC2CCN(Cc3ccn(C)c(=O)c3)CC2)cc1`: -5.25%; `CCc1csc(C2CCCN(C(=O)c3ncccn3)C2)n1` (stereo unspecified): -1.92%; `Cc1cnn(C2CN(CC(=O)NCCc3cccs3)C2)c1`: -3.92%. In the case of `Cc1nc(C)n(CC2CN(Cc3cccc(OC(C)C)c3)CCO2)n1` (stereo unspecified), the cytotoxicity at 10 µM was -5.44%. To `CC(C)(C)c1ncc(C(=O)NCCNC(=O)Cc2ccccc2)s1` belongs -6.44%; to `COCCN1CCC(CNC(=O)C2(c3ccccc3)CCC2)C1` (stereo unspecified), -5.36%; to `c1ccc2oc(CCCN3CCCC(Cn4cncn4)C3)nc2c1` (stereo unspecified), -27.8%. To `COc1ccc(Cl)cc1NCC(=O)NCCNc1ncccn1` belongs -9.24%; to `CC(C(=O)N1CCC(Nc2cccnn2)CC1)n1cccn1` (stereo unspecified), -9.17%; to `COc1ccc(NC(=O)C2CC(=O)N(C)C2)cn1` (stereo unspecified), -16.5%. For the compound `Cc1cc(C)n(CC2CCCN2CC(=O)N(C)Cc2ccc(C)o2)n1` (stereo unspecified), the cytotoxicity at 10 µM is -15.4%. Take `Cc1cnn(CCC(=O)N2CCCC(c3cc(C)[nH]n3)C2)c1` (stereo unspecified): the cytotoxicity at 10 µM was -23.6%.

As to `Cn1cnnc1C1CCCN(C(=O)COCc2ccccc2)C1` (stereo unspecified), the cytotoxicity at 10 µM was -18.1%. Regarding `Fc1cccc(Oc2ccc(CNCC3CNc4ccnn4C3)cn2)c1` (stereo unspecified), the cytotoxicity at 10 µM was -7.16%. For `CSCC(=O)N1CCCC(n2ccnc2C(C)C)C1` (stereo unspecified), the cytotoxicity at 10 µM was -18.2%. To `Cc1ccc(N2CCCN(C(=O)C3(C#N)CCCCC3)CC2)nn1` belongs -7.7%. For the compound `c1ccc(Cn2cccn2)c(CNCC2CNc3ccnn3C2)c1` (stereo unspecified), the cytotoxicity at 10 µM is -10.7%. For the compound `CNS(=O)(=O)c1cccc(CNc2cc(C(F)(F)F)ccn2)c1`, the cytotoxicity at 10 µM is -6.85%. Take `CC(C)CN1C(=O)CCC12CCC(NC(=O)NCc1cccnc1)CC2` (stereo unspecified): the cytotoxicity at 10 µM is -118%. Regarding `COc1cccc(CC(=O)N2CC[C@@H]3[C@H](CC2)N(C)CCS3(=O)=O)c1`, the cytotoxicity at 10 µM is 3.68%. Consider `CC(C)CN1CCc2[nH]nc(C(=O)N3CCCC3)c2C1`, for which the cytotoxicity at 10 µM was -98.9%.

On to `Cc1ccc(CN2CCc3onc(C(=O)NC(C)C)c3C2)o1`, for which the cytotoxicity at 10 µM is 11.5%. `Cc1nc(C)c2c(n1)CCN(Cc1nccn1C)CC2`: the cytotoxicity at 10 µM was -122%. With `Cn1nccc1-c1nnn2c1COCC(CNCC1CC1)C2` (stereo unspecified), the cytotoxicity at 10 µM is -98.8%. In the case of `O=C(C1CCC1)N1CCC2(CCN(Cc3cccc(F)c3)CC2)CC1`, the cytotoxicity at 10 µM is -4.29%. As for `CCc1ccc(CN2CCC3(CC2)CC(N2CCN(C)CC2)CO3)cc1` (stereo unspecified), the cytotoxicity at 10 µM is -2.88%. As to `Cc1ccc(CN2Cc3nccn3CC(Cn3cccn3)C2)s1` (stereo unspecified), the cytotoxicity at 10 µM is -101%. To `CC(C)CN1CC[C@@H]2[C@H](CC1)N(S(C)(=O)=O)CCS2(=O)=O` belongs 2.05%.

With `C=C1C(C)(C)[C@@H]2CC[C@]1(C(=O)N1CCC(Cn3cc(CO)nn3)CC1)C2`, the cytotoxicity at 10 µM is -6.01%. As for `c1ccc(CN2C[C@@H]3CC[C@H]2CN(Cc2nnc(C4CC4)o2)C3)cc1`, the cytotoxicity at 10 µM is -22.4%.

The values are drawn from ChEMBL document CHEMBL4513216, “Probing the Open Global Health Chemical Diversity Library for Multistage-Active Starting Points for Next-Generation Antimalarials” (ACS Infect Dis, 2020).
